Data published in ChEMBL document CHEMBL1126168, “Benzazepinone calcium channel blockers. 3. Synthesis and structure-activity studies of 3-alkylbenzazepinones” (J Med Chem, 1992).

Key:
Oryctolagus cuniculus = organism: Oryctolagus cuniculus; test: In vitro evaluation for the vasorelaxant effects in circumferential strips of potassium-depolarized rabbit aorta. (IC50 in rabbit aorta strips contracted with KCl); type: functional
[1] = In vivo evaluation for the percentage decrease in blood pressure at 45 umol/kg administered through oral route in spontaneously hypertensive rats and observed for 6-12 h
[2] = In vivo evaluation for the percentage decrease in blood pressure at 135 umol/kg administered through oral route in spontaneously hypertensive rats and observed for 12-18 h; type: functional, Rattus norvegicus
Procedure, shortened: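 Spontaneously hypertensive rats, n = 5, dosed orally at 135 μmol/kg; blood pressure followed and reported as percent decrease over the 0-6, 6-12 and 12-18 h intervals after dosing.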

[3] = In vivo evaluation for the percentage decrease in blood pressure at 45 umol/kg administered through oral route in spontaneously hypertensive rats and observed for 0-6 h
[4] = (§1) In vitro inhibition [3H]diltiazem binding to calcium channels in isolated guinea pig skeletal muscle microsomal preparations; type: microsomes, Cavia porcellus, Muscle tissue, Microsome
[5] = In vivo evaluation for the percentage decrease in blood pressure at 45 umol/kg administered through oral route in spontaneously hypertensive rats and observed for 12-18 h
Cavia porcellus = organism: Cavia porcellus; test: as §1; type: microsomes; details: Muscle tissue, Microsome, concentration not given here

SMILES	IC50 (Oryctolagus cuniculus) [nM]	Decrease [1] [%]	Decrease [2] [%]	Decrease [3] [%]	Kd [4] [nM]	Decrease [5] [%]	inhibition (Cavia porcellus) [%]
COc1ccc([C@@H]2Cc3cc(Cl)ccc3N(CCN(C)C)C(=O)[C@@H]2C)cc1	150	13	11	12	670		
COc1ccc([C@@H]2Cc3c(cccc3C(F)(F)F)N(CCN(C)C)C(=O)[C@@H]2Cc2ccccc2)cc1		8	6	14			
CC[C@H]1C(=O)N(CCN(C)C)c2cccc(C(F)(F)F)c2C[C@H]1c1ccc(OC)cc1.Cl		19	15	24			
COc1ccc([C@@H]2Cc3cc(C(F)(F)F)ccc3N(CCN(C)C)C(=O)[C@@H]2C)cc1.Cl	1230	23	25	23			
COc1ccc([C@@H]2Cc3c(ccc(Br)c3OC)N(CCN(C)C)C(=O)[C@@H]2C)cc1.Cl	90	12	14	9	120		
COc1ccc([C@@H]2Cc3c(cccc3C(F)(F)F)N(CCN(C)C)C(=O)[C@H]2C)cc1		23		24		17	
C=CC[C@H]1C(=O)N(CCN(C)C)c2ccccc2C[C@H]1c1ccc(OC)cc1.Cl		23	18	25			
COc1ccc([C@@H]2Cc3c(OC)cccc3N(CCN(C)C)C(=O)[C@@H]2C)cc1.Cl		10	8	7	400		
C=CC[C@H]1C(=O)N(CCN(C)C)c2cccc(C(F)(F)F)c2C[C@H]1c1ccc(OC)cc1.Cl (relative stereo)	77	32	27	33			
COc1ccc([C@@H]2Sc3cc(Cl)ccc3N(CCN(C)C)C(=O)[C@@H]2OC(C)=O)cc1 [CLENTIAZEM]	100	16		29		22	
COc1ccc([C@@H]2Cc3c(cccc3C(F)(F)F)N(CCN(C)C)C(=O)[C@@H]2C)cc1	80	22	22	28			90
C=CC[C@H]1C(=O)N(CCN(C)C)c2ccc(Cl)cc2C[C@H]1c1ccc(OC)cc1	160	23	25	23	5040		
COc1ccc([C@@H]2Cc3c(cccc3C(F)(F)F)N(CCN(C)C)C(=O)[C@H]2C)cc1.Cl		9	8	12			
CC[C@H]1C(=O)N(CCN(C)C)c2ccc(Cl)cc2C[C@H]1c1ccc(OC)cc1	280	22	21	20			
C=CCC1C(=O)N(CCN(C)C)c2cccc(C(F)(F)F)c2CC1c1ccc(OC)cc1.Cl (centres undefined)	100	27		24		29	
COc1ccc([C@@H]2Cc3ccccc3N(CCN(C)C)C(=O)[C@@H]2C)cc1.Cl	1100	4	8	6			
CCC[C@H]1C(=O)N(CCN(C)C)c2ccccc2C[C@H]1c1ccc(OC)cc1.Cl		11	12	10	250		
CCC[C@H]1C(=O)N(CCN(C)C)c2ccc(C(F)(F)F)cc2C[C@H]1c1ccc(OC)cc1.Cl	1200	5	8	6			
COc1ccc([C@@H]2Cc3c(ccc(SC)c3OC)N(CCN(C)C)C(=O)[C@@H]2C)cc1.Cl	70	15	14	18			
CCC[C@H]1C(=O)N(CCN(C)C)c2cccc(C(F)(F)F)c2C[C@H]1c1ccc(OC)cc1.Cl		19		14		24	
COc1ccc([C@@H]2Cc3c(cccc3C(F)(F)F)N(CCN(C)C)C(=O)[C@@H]2OC(C)=O)cc1		12		17		12	
C=CC[C@H]1C(=O)N(CCN(C)C)c2ccc(C(F)(F)F)cc2C[C@H]1c1ccc(OC)cc1.Cl	240	28		23		30	
CC[C@H]1C(=O)N(CCN(C)C)c2cccc(Cl)c2C[C@H]1c1ccc(OC)cc1	80	18		14		7	
